Measurements of several laboratories.
Each line is one published result; the experiments were not run side by side.
Target: cGMP-dependent protein kinase 1 (PRKG1, Homo sapiens, UniProt Q13976)
Residues used in one study (Q13976 1-671): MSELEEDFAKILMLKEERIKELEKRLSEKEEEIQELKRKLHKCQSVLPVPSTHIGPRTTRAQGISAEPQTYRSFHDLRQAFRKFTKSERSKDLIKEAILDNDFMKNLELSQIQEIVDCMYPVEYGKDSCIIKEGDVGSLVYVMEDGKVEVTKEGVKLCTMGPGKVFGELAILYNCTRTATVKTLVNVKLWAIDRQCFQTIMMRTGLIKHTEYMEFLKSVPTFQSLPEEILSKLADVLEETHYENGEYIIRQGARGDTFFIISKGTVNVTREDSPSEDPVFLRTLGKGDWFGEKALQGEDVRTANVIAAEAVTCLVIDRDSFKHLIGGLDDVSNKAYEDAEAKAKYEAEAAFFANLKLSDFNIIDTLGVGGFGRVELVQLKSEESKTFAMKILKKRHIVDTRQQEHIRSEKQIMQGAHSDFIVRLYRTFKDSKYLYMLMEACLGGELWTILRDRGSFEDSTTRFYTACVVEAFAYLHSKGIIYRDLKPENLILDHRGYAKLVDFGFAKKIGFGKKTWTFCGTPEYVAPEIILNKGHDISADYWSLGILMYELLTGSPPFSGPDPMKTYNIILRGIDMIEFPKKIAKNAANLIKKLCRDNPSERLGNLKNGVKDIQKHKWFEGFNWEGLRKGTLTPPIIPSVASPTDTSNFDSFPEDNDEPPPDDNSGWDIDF

`Cc1cnn2ncc(-c3ccnc(N(C)C)n3)c2c1` gave a remaining binding of 99% (binding; 1 µM).
With `CCOC(=O)c1cc2cc(-c3cc(C(=O)NCc4ccc(C(=O)O)cc4)nn3C)ccc2[nH]1` the remaining binding was 91% (cell-free assay, competition with immobilised ligand; 0.1 µM).
With `N[C@@H]1CCN(c2nccc(-c3cnn4ncccc34)n2)C1` the remaining binding was 100% (binding; 1 µM).
`CNC(=O)[C@@H]1CC[C@@H](n2c(-c3ccc4cnccc4c3)nc3ccc(C(=O)NCc4cccc(C(N)=O)c4)cc32)C1` has a remaining binding of 98% (binding, competition with immobilised ligand; 1 µM).
`CC1=C(C#N)[C@@H](c2ccc3[nH]nc(C)c3c2)C(C#N)=C(c2ccc(Cl)cc2)N1` has a remaining binding of 86.9% (cell-free assay, competition with immobilised ligand; 1 µM).
For `COc1ncc2cc3ccccc3nc2c1C#N`, the remaining binding was 100% (cell-free assay, competition with immobilised ligand; 5 µM).
`O=C(Nc1c[nH]nc1C(=O)NC1CCNCC1)c1cc(F)cc(F)c1` has a remaining binding of 100% (binding, competition with immobilised ligand; 1 µM).
`C[C@@]1(Cc2ccc(C#N)cc2)C(=O)N(c2cc(Cl)cc(Cl)c2)c2ncc(C(=O)NC3(c4nc(C5CCC5)no4)CC3)n21` has a remaining binding of 100% (cell-free assay, competition with immobilised ligand; 1 µM).
For `Cc1cnc(Nc2ccc(C(=O)N3CCC(N4CCCC4)CC3)cc2)nc1-c1cc2ccccc2s1`, the remaining binding was 100% (binding, competition with immobilised ligand; 1 µM).
With `F[C@@H]1CCN(c2nccc(-c3cnn4ncccc34)n2)C1` the remaining binding was 90% (binding; 1 µM).
The remaining binding of `O=C(NCCCN1CCOCC1)c1ccc(Nc2nccc(-c3cc4ccccc4s3)n2)cc1` is reported as 99% (binding, competition with immobilised ligand; 1 µM).
The remaining binding of `COc1ccc2c(c1)O[C@@H](c1ccc(OC)c(OC)c1)C[C@H]2NC(=O)C1(c2ccc3c(c2)OC(F)(F)O3)CC1` is reported as 100% (cell-free assay, competition with immobilised ligand; 1 µM).
`C[C@H]1CCN(c2nccc(-c3cnn4ncccc34)n2)C1` gave a remaining binding of 98% (binding; 1 µM).
The remaining binding of `CCN1CCN(Cc2ccc(C(=O)Nc3ccc(C)c(Oc4ccc5c(c4)CC(=O)N5)c3)cc2C(F)(F)F)CC1` is reported as 100% (binding, competition with immobilised ligand; 1 µM).
`FC(F)(F)c1ccc2c(c1)nc(-c1cccnc1)n2C1CC1` has a remaining binding of 87% (cell-free assay, competition with immobilised ligand; 1 µM).
`O=C(c1ccc(Nc2ncc(Cl)c(-c3cc4ccccc4s3)n2)cc1)N1CCC(N2CCCC2)CC1` has a remaining binding of 100% (binding, competition with immobilised ligand; 1 µM).
For `Nc1ncc2c(n1)-c1c([nH]c3ccc(C#CC4CC4)cc13)CCCC2`, the remaining binding was 86% (binding, competition with immobilised ligand; 1 µM).
With `CN(CCCC(F)(F)F)c1nccc(-c2cnn3ncccc23)n1` the remaining binding was 100% (binding; 1 µM).
With `O=C(N[C@H]1CCCCC/C=C\C2C[C@@]2(C(=O)O)NC(=O)[C@@H]2C[C@@H](Oc3ccncc3)CN2C1=O)OC1CCCC1` (stereo partly drawn) the remaining binding was 100% (binding, competition with immobilised ligand; 1 µM).
With `CN(C)c1nccc(-c2cnc3ncccn23)n1` the remaining binding was 81% (binding; 1 µM).
For `C[C@@H](c1ccc(-n2cnc3c(N)ncnc32)cc1)N1CCc2nn(C)c(Cc3ccccc3)c2C1=O`, the remaining binding was 82% (binding, competition with immobilised ligand; 0.1 µM).
